Assay outcomes: PubChem, several laboratories
Autophagy mod: autophagy modulation, high-content screen. MEF GFP-LC3 puncta imaging; test concentration mostly 10 µM. calls only at 10 µM (by protocol). hit rate 0.98% among 190,000. AID 463193;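 active = percentage of spot-positive cells more than 3 SD above its plate mean, without a fluorescence outlier flag or 80% toxicity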
L major viab: reduces viability of Leishmania major promastigotes | AID 1063 | inhibition, % at 10 µM | hit rate 9% among 200,000 | resazurin fluorescence viability; in the data active = inhibition above about 50%;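 note: promastigotes grown with compound for 44 hours at 28 °C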
b-catenin transl: modulators of beta-catenin nuclear translocation; HeLa beta-catenin nuclear translocation, immunofluorescence imaging; nuclear translocation activity, % at 5 µM; hit rate 0.3% among 190,000;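 active = nuclear translocation activity above 50% at 5 µM, with a well cell count of 50 or more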;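 note: per-cell ratio of nuclear to cytoplasmic median beta-catenin stain intensity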
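assay system = human HeLa cells, endogenous beta-catenin | times = compound treatment 24 h, 37°C, 5% CO2 | detection = Anti-beta-catenin immunofluorescence on PFA-fixed, Triton-permeabilized cells, DAPI nuclei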
CHOP inh: CHOP inhibition in unfolded protein response; CHO-K1 CHOP-promoter luciferase, tunicamycin-induced, 15-18 h; inhibition, % at 10 µM; hit rate 3.8% among 220,000; AID 2732;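 active = compounds that reduced the stress-induced luciferase reporter signal by more than about 70% of percent inhibition, limit read from the data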
Dynein transport: blocks dynein driven cargo transport along microtubules; hit rate 0.47% among 220,000; z-score, hits read low; 3617.4 mouse cells, GR-EGFP nuclear translocation imaging; test concentration mostly 20 µM; stimulated with dexamethasone, 1 µM; stronger effect = lower value;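 active = plate z-score of nuclear minus cytoplasmic receptor signal below a set negative limit, without overly bright fluorescence or cell loss, cut at about -3.5 in these data, passing the limit was not always enough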;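 note: z-score of nuclear minus cytoplasmic ring GR-EGFP intensity difference per well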
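Buffer or medium: tet-free, stripped-serum medium; Also added: dexamethasone, 1.0 µM final; Technique: high-content fluorescence imaging after fixation; Times: 48 h induction, 1 h compound, 30 min dex at 37 °C; Read-out: per-cell GR-EGFP intensity, nucleus versus surrounding cytoplasmic ring, well-averaged.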
MT stabilize HCS: microtubule stabilizers in HeLa cells | AID 2205 | HeLa tubulin immunostaining HCS, 24 h; share of cells brighter than vehicle mean+2SD | hit rate 0.83% among 200,000 | % tubulin-high responders, % at 10 µM;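 active = plate Z-score above 3 for both tubulin-high and condensed-nucleus cell shares, with cell loss under 80%, at 10 µM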;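 note: anti alpha tubulin signal scored within the nucleus-defined area of each cell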
A number is an active result. In the library only some 12% were active in any assay of this set; here they are far more common.

`CC(O)(CS(=O)(=O)c1cccc(C(F)(F)F)c1)C(=O)Nc1cccc(C(F)(F)F)c1` (stereo unspecified) gave Autophagy mod inactive, L major viab inactive, CHOP inh 72, Dynein transport inactive and MT stabilize HCS inactive.
`O=C1CN=C(c2ccccc2)c2oc3ccc(Br)cc3c2N1` gave Autophagy mod inactive, L major viab inactive, b-catenin transl inactive, CHOP inh inactive, Dynein transport inactive and MT stabilize HCS inactive.
`Cn1cccc1/C=C1/C(=O)NC(=O)N(C(C)(C)C)C1=O` gave b-catenin transl inactive, CHOP inh inactive and Dynein transport inactive.
Screening Cc1nn(Cc2ccc(Cl)cc2Cl)c(Cl)c1C(=O)Nc1ccc(OC(F)F)cc1 returned Autophagy mod inactive, L major viab inactive, b-catenin transl inactive, CHOP inh inactive, Dynein transport inactive and MT stabilize HCS inactive.
CC(C)(C)NCC(O)c1ccccc1Cl (stereo unspecified) was read as CHOP inh inactive.
For ON1C2CCCCC2N(O)C1c1ccccc1 (stereo unspecified) the results were Autophagy mod inactive, L major viab inactive, CHOP inh 88.6, Dynein transport inactive and MT stabilize HCS inactive.
CCCCCSc1cc(OC)c(CCNC)cc1OC was read as Autophagy mod inactive, L major viab 100, b-catenin transl inactive, CHOP inh inactive, Dynein transport inactive and MT stabilize HCS inactive.
For COc1ccc(CCNCc2ccc(SC)cc2)cc1 the results were Autophagy mod inactive, L major viab 62.7, CHOP inh inactive, Dynein transport inactive and MT stabilize HCS inactive.
For CC(C)(C)C(O)C(Oc1ccc(Cl)cc1)n1cncn1 (stereo unspecified) the results were Autophagy mod inactive, L major viab 82, b-catenin transl inactive, CHOP inh inactive, Dynein transport inactive and MT stabilize HCS inactive.
Screening O=C(/C=C/c1ccc2c(c1)OCO2)c1c(O)n(CCc2ccccc2)c(=O)[nH]c1=O returned b-catenin transl inactive, CHOP inh inactive and Dynein transport inactive.
Screening Nc1c(C(=O)OC2CCCCC2)c2nc3ccccc3nc2n1CC1CCCO1 (stereo unspecified) returned Autophagy mod inactive, L major viab 81, b-catenin transl inactive, Dynein transport inactive and MT stabilize HCS inactive.
`Cc1ccnc(-n2c(C)cc(C=C3C(=O)N(C)C(=S)N(C)C3=O)c2C)c1` gave Autophagy mod inactive, L major viab 51.0, b-catenin transl inactive, CHOP inh inactive, Dynein transport inactive and MT stabilize HCS inactive.
`O=c1cccc2n1CC1CC2CN(S(=O)(=O)c2ccc(F)cc2)C1` (stereo unspecified) gave Autophagy mod inactive, L major viab inactive, b-catenin transl inactive, CHOP inh inactive, Dynein transport inactive and MT stabilize HCS inactive.
For Cc1cccn2c(=O)c3cc(C(=O)N4CCC5(CC4)OCCO5)n(C)c3nc12 the results were Autophagy mod inactive, L major viab inactive, b-catenin transl inactive, CHOP inh inactive, Dynein transport inactive and MT stabilize HCS 34.
For O=C(c1cccn2c(=O)c3cc(Br)ccc3nc12)N1CCC2(CC1)OCCO2 the results were Autophagy mod inactive, L major viab inactive, CHOP inh inactive, Dynein transport inactive and MT stabilize HCS inactive.
Screening O=C1NC(=O)C2(Cc3ccccc3N3CCCC32)C(=O)N1Cc1ccccc1 (stereo unspecified) returned Autophagy mod inactive, L major viab inactive, b-catenin transl inactive, CHOP inh inactive, Dynein transport inactive and MT stabilize HCS inactive.
Screening O=C(/C=C/c1ccccc1)c1c(O)n(CCc2ccccc2)c(=O)[nH]c1=O returned Autophagy mod inactive, L major viab 60, b-catenin transl inactive, CHOP inh 92, Dynein transport inactive and MT stabilize HCS inactive.
Screening CCOC(=O)Cn1cc([N+](=O)[O-])nc1[N+](=O)[O-] returned Autophagy mod inactive, L major viab 99, b-catenin transl inactive, CHOP inh inactive, Dynein transport inactive and MT stabilize HCS inactive.
For CCOC(=O)Cn1cc(C(=O)c2ccccc2F)c2ccccc21 the results were Autophagy mod inactive, L major viab inactive, b-catenin transl inactive, CHOP inh inactive, Dynein transport inactive and MT stabilize HCS inactive.
O=C(Nc1ccccc1)NC1CC2CCC(C1)N2 (stereo unspecified) was read as Autophagy mod inactive, L major viab inactive, b-catenin transl inactive, CHOP inh inactive, Dynein transport inactive and MT stabilize HCS inactive.
COc1ccc(CCNCc2ccc(F)cc2)cc1OC was read as Autophagy mod inactive, L major viab 50.2, b-catenin transl inactive, CHOP inh inactive, Dynein transport inactive and MT stabilize HCS inactive.
Cc1ncc([N+](=O)[O-])n1CCOC(N)=O was read as b-catenin transl inactive, CHOP inh inactive and Dynein transport inactive.
`CC(C)OCCCNC(=O)c1c(N)n(CC2CCCO2)c2nc3ccccc3nc12` (stereo unspecified) gave Autophagy mod inactive, L major viab inactive, b-catenin transl inactive, Dynein transport inactive and MT stabilize HCS inactive.
For COc1cc(C=C2C(=O)NC(=O)NC2=O)ccc1OCc1ccc([N+](=O)[O-])cc1 the results were Autophagy mod inactive, L major viab inactive, b-catenin transl inactive, CHOP inh inactive, Dynein transport inactive and MT stabilize HCS inactive.
`c1ccc(C2N3CCCN23)cc1` (stereo unspecified) gave Autophagy mod inactive, L major viab inactive, b-catenin transl inactive, CHOP inh inactive, Dynein transport inactive and MT stabilize HCS inactive.
`N#CC1=C(N)Oc2c(c(=O)sc3ccccc23)C1c1cccnc1` (stereo unspecified) gave Autophagy mod inactive, L major viab 81, b-catenin transl inactive, CHOP inh inactive, Dynein transport inactive and MT stabilize HCS inactive.
`CN(C)c1ccc(NC(=O)CN2C(=O)CN=C(c3ccccc3)c3cc(Cl)ccc32)cc1` gave Autophagy mod inactive, L major viab inactive, CHOP inh inactive, Dynein transport inactive and MT stabilize HCS inactive.
Screening O=C1NC(=O)N(Cc2ccc(F)cc2)C(=O)/C1=C\c1ccc([N+](=O)[O-])s1 returned b-catenin transl inactive, CHOP inh inactive and Dynein transport -5.
`CC(C)(C)C(=O)NC1CCSC1=O` (stereo unspecified) gave Autophagy mod inactive, L major viab inactive, b-catenin transl inactive, CHOP inh inactive, Dynein transport inactive and MT stabilize HCS inactive.
`COc1ccc(CCNCc2cccc(C(F)(F)F)c2)cc1OC` gave Autophagy mod inactive, L major viab inactive, b-catenin transl inactive, CHOP inh inactive, Dynein transport inactive and MT stabilize HCS inactive.
For CN(C)c1ccc(/C=C/c2cc[n+](C)c3ccccc23)cc1 the results were Autophagy mod inactive, L major viab 100, b-catenin transl inactive, CHOP inh inactive, Dynein transport inactive and MT stabilize HCS inactive.
CC(C)CCn1c(N)c(C(=O)OCC2CCCO2)c2nc3ccccc3nc21 (stereo unspecified) was read as Autophagy mod inactive, L major viab 53.5, b-catenin transl inactive, CHOP inh inactive, Dynein transport inactive and MT stabilize HCS inactive.
For O=[N+]([O-])c1ccc2nc(N3CCNCC3)ccc2c1 the results were CHOP inh inactive.
